Data from ChEMBL document CHEMBL1133527, “Exploring the structural basis of neurotoxicity in C(17)-polyacetylenes isolated from water hemlock” (J Med Chem, 2000).

Experiments:
[1] = target: GABA-A receptor; anion channel; assay: Tested for inhibition of specific binding of [3H]-EBOB to GABA-Gated Chloride channels of Gamma-aminobutyric acid A receptor in rat brain cortex (Potency expressed as IC50); type: tissue-based
Method in brief: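 Washed cortical membranes from SD rats (7 weeks), prepared in 50 mM Tris-HCl pH 7.4 and stored at -80 °C, equivalent to 5 mg tissue, incubated with 3 nM [3H]EBOB and test agent at 25 °C for 1 h. Bound ligand collected by filtration on polyethylenimine-treated GF/B filters and counted by scintillation. IC50 from dose-response curves run in duplicate.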

Mus musculus = assay: Acute toxicity against mice after ip administration; type: organism-based; settings: in vivo

Row | Structure (SMILES) | IC50 [1] [µM] | LD50 (Mus musculus) [mg kg-1 i.p.]
1 | CCCCCC/C=C/C=C/C#CC#CCCCO | > 10 | > 37.8
2 | CCC[C@H](/C=C/C=C/C=C/C#CC#CCCCOC)OC | > 10 | > 57.2
3 | CCCC(=O)/C=C/C=C/C=C/C#CC#CCCCO | 3.05 | 7.6
4 | CCCCC[C@H](O)/C=C/C=C/C#CCCCO | > 10 | > 70.8
5 | CCC[C@@H](O)/C=C/C=C/C=C/C#CC#CCCC(N)=O | 1.56 | 1.1
6 | CCCCCC(O)/C=C/C=C/C#CC#CCCCO (stereo not given) |  | 7.7
7 | CCCC(=O)CC/C=C/C=C/C#CC#CCCCO | 3.64 | 1.1
8 | CCC[C@@H](O)/C=C/C=C/C=C/C#CC#CCCCOC(C)=O | 1.1 | 1.9
9 | CCCCCCC/C=C\[C@H](O)C#CC#CCCCO | 6.01 | > 393
10 | C=C(C)[C@@H]1[C@H]2OC(=O)[C@@H]1[C@]1(O)C[C@H]3OC34C(=O)O[C@H]2[C@@]41C.CC(C)(O)[C@@H]1[C@H]2OC(=O)[C@@H]1[C@]1(O)C[C@H]3OC34C(=O)O[C@H]2[C@@]41C (stereo not given in full) [PICROTOXIN] | 1.31 | 
11 | CCC[C@H](/C=C/C=C/C=C/C#CC#CCCCO)OC(C)=O | > 10 | 2.8
12 | CCC[C@H](/C=C/C=C/C=C/C#CC#CCCCOC(C)=O)OC(C)=O | > 10 | 15.7
13 | CCCC(O)/C=C/C=C/C=C/C#CC#CCCCO (stereo not given) | 2.01 | 38.6
14 | CCCC#CC#C/C=C/C=C/[C@@H](O)CCCCC | > 10 | > 97.6
15 | CCC[C@@H](O)/C=C/C=C/C=C/C#CC#CCCC(=O)O | 0.3 | 0.76
16 | CCCCCCC/C=C\C(=O)C#CC#CCCCO | > 10 | > 26
17 | CCCCCCC/C=C\CC#CC#CCCCO | > 10 | > 24.6
18 | CCCCCC(=O)/C=C/C=C/C#CC#CCCCO | > 10 | > 25.8
19 | CCC[C@@H](O)/C=C/C=C/C=C/C#CC#CCCCO [CICUTOXIN] | 0.54 | 2.8
20 | CCC[C@@H](O)/C=C/C=C/C=C/C#CC#CCCC(=O)OC | 0.42 | 1.6
21 | CCCCCCC[C@H](O)/C=C/C#CC#CCCCO | 7.87 | > 105
22 | CCC[C@@H](O)/C=C/C=C/C=C/C#CC#CCCC=O | 2.22 | 4.9
23 | CCCCNC(=O)CCC#CC#C/C=C/C=C/C=C/[C@H](O)CCC | > 10 | 4.9
24 | CCCCC[C@H](O)/C=C/C=C/C#CC#CCCCO | 1.15 | 9.5
25 | C=C[C@@H](O)C#CC#C[C@@H](O)/C=C\CCCCCCC [FALCARINDIOL] | > 10 | > 200
26 | CCC[C@@H](O)/C=C/C=C/C=C/C#CC#CCCCOC | 6.79 | 10.6
